Laboratory results reported in paper PMC2194103 (The Journal of Experimental Medicine, 2002).

How the values were obtained:
Q1.1B6 T cell clone = conditions: representative experiment; cited from earlier work
[1] = tested on: peripheral CD4+ T cells of the 1B6 transgenic mouse; test: Proliferation of naive ex-vivo 1B6 TCR transgenic T cells; format: cell-based; conditions: LNCs from 1B6 TCR transgenic mouse, [3H]thymidine added after 48 h; Fig. 1
Outline: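 Lymph node cells from a 1B6 TCR transgenic mouse were stimulated in culture with different peptide ligands. Per the general proliferation method, cultures were run in triplicate. After 48 h, [3H]thymidine (1 μCi/well) was added for the final 16 h before harvest. Incorporation was read by scintillation counting.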

I-A^s = target: T1, I-A^s (Mus musculus, UniProt P06345+P14437); conditions: binding to I-A^s relative to W144 (1.0); cited from earlier work
T1 sequence (P14437 1-233): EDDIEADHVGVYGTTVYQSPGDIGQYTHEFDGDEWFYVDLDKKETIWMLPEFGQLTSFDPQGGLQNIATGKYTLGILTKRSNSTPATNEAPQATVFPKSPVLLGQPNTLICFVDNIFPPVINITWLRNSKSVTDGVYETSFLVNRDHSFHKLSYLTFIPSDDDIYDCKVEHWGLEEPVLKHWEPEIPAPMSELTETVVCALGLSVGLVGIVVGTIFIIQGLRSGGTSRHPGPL
T1 sequence (P06345 28-263): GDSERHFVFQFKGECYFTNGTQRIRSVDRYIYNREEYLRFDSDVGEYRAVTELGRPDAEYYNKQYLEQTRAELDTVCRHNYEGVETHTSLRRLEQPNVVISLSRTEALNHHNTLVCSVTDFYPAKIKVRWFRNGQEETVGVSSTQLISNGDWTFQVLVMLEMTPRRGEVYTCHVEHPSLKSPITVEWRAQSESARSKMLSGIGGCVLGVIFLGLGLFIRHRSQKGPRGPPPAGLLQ

[2] = tested on: CD4+ 1B6 Rag2−/− T cell lines; test: Cytokine ELISA on 1B6 T cell lines; format: cell-based, mouse; conditions: supernatants after 40 h, Fig. 3

Sequence | Cytokine IFN-γ (Q1.1B6 T cell clone) | Cytokine IL-2 (Q1.1B6 T cell clone) [pg/mL] | Cytokine IL-4 (Q1.1B6 T cell clone) [pg/mL] | Cytokine TNF-α (Q1.1B6 T cell clone) [pg/mL] | Stimulatory potential for proliferation (hierarchy of response) [1] | Relative MHC binding (I-A^s) | Secretion of IL-2 by desensitized cells [2]
HSLGKWLGHPDKF [Ligand W144, reference compound] | 420 pg/mL | <50 | <50 | <50 | weaker ligand | 1.0 | 
HSLGKLLGHPDKF [Ligand L144] |  |  | 390 | 420 | superagonist ligand | 0.8 | selectively blunted
HSLGKQLGHPDKF [Ligand Q144] | 9,052 pg/ml | <50 | 200 | <50 | agonist | 0.6 | 
